These results are taken from ChEMBL document CHEMBL1127619, “Synthesis of naltrexone-derived delta-opioid antagonists. Role of conformation of the delta address moiety” (J Med Chem, 1994).

Assay [1] addresses Kappa-type opioid receptor (Cavia porcellus, UniProt P41144). The assay is described as follows: Tested for binding activity against kappa opioid receptor using [3H]U-69593 ligand. The gist of the method: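 Guinea pig brain membranes; competition of test ligand against the tritiated radioligand selective for each site: [3H]DPDPE (δ1), [3H]U69593 (κ), [3H]DAMGO (μ). Ki values derived from the competition curves.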

Assay [2] concerns the target Delta-type opioid receptor (Mus musculus) (UniProt P32300). Particulars: 100 nM.
The target in assay [3] is Mu-type opioid receptor (Cavia porcellus) (UniProt P97266). As to conditions: 100 nM.
Assay [4] deals with Kappa-type opioid receptor (Cavia porcellus) (UniProt P41144). As to conditions: 100 nM.
Assay [5] concerns the target T1, Delta-type opioid receptor (Rattus norvegicus, UniProt P33533). Kind of assay: Tested for binding activity against delta1 opioid receptor using [3H]DPDPE ligand.
The target of assay [6] is T1, Delta-type opioid receptor. Kind of assay: Tested for binding activity against delta opioid receptor using [3H]naltridole ligand.
Assay [7] concerns Mus musculus. The assay is described as follows: Antagonism of antinociceptive effect of delta 1 selective agonist DPDPE in mice, icv (treated). Type of assay: functional. As to conditions: central.
In assay [8] the test system is Mus musculus. Kind of assay: Antagonism of antinociceptive effect of delta 2 selective agonist DSLET in mice, icv (treated). It is filed as functional. Particulars: central.
For assay [9], the species on record is Mus musculus. Kind of assay: Antagonism of antinociceptive effect of kappa receptor selective agonist U-50,488 in mice (control). It is filed as functional. A digest of the protocol: (§1)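 Mouse tail-flick assay; agonist given icv without antagonist pretreatment, timed so its peak effect fell at the centre of the observation period. Control ED50 derived, expressed as nmol/mouse for DPDPE and DSLET and as µmol/kg for morphine and U50488.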

For assay [10], the species on record is Mus musculus. The assay is described as follows: Antagonism of antinociceptive effect of mu receptor selective agonist morphine in mice (control). Type of assay: functional. The gist of the method:
as §1

The species entered for assay [11] is Mus musculus. The assay is described as follows: Antagonism of antinociceptive effect of delta 1 selective agonist DPDPE in mice (control). It is filed as functional. The gist of the method:
as §1

The species named for assay [12] is Mus musculus. The assay is described as follows: Antagonism of antinociceptive effect of delta 2 selective agonist DSLET in mice (control). It is filed as functional. A digest of the protocol:
as §1

Assay [13] relates to Mus musculus. Kind of assay: Antagonism of antinociceptive effect of mu receptor selective agonist morphine in mice, icv (treated). As to conditions: central. It is filed as functional. A digest of the protocol: (§2)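 Mice received 2 nmol antagonist icv, timed with the icv agonist so the antagonist peak (20 min) coincided with the centre of the tail-flick observation period. Treated ED50 is in nmol/mouse for DPDPE and DSLET and in µmol/kg for morphine and U50488. ED50 ratio is treated over control.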

In assay [14] the test system is Mus musculus. Kind of assay: Antagonism of antinociceptive effect of kappa receptor selective agonist U-50,488 in mice, icv (treated). Type of assay: functional. Particulars: central. The gist of the method:
as §2

The target in assay [15] is Kappa-type opioid receptor (Cavia porcellus) (UniProt P41144). As to conditions: 100 nM. The source holds these as a separate data set.

Chain of Delta-type opioid receptor (Mus musculus) (P32300 whole entry): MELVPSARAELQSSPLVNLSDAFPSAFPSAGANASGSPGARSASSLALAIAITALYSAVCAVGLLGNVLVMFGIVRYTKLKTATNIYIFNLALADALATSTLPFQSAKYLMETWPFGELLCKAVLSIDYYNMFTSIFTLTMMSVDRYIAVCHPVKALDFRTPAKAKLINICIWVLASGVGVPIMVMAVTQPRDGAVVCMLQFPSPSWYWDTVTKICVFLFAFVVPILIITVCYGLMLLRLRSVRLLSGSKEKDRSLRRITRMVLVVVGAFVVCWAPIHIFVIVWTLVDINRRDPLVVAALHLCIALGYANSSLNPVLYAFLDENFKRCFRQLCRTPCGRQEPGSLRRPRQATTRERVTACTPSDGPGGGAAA
Chain of Kappa-type opioid receptor (Cavia porcellus) (P41144 whole entry): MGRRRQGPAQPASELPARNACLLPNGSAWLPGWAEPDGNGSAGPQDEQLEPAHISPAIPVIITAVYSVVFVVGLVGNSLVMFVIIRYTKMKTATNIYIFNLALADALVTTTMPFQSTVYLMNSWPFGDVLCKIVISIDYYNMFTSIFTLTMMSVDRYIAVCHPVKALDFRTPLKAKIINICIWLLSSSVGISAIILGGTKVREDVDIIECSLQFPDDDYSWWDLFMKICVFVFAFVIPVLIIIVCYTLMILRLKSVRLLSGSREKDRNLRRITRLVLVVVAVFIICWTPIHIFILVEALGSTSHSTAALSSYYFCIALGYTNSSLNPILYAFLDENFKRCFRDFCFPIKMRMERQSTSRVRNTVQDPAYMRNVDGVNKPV
Chain of Kappa-type opioid receptor (P41144 whole entry): as above
Chain of Mu-type opioid receptor (Cavia porcellus) (P97266 whole entry): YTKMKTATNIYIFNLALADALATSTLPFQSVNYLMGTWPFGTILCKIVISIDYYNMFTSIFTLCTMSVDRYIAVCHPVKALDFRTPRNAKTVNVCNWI
T1 sequence (P33533 whole entry): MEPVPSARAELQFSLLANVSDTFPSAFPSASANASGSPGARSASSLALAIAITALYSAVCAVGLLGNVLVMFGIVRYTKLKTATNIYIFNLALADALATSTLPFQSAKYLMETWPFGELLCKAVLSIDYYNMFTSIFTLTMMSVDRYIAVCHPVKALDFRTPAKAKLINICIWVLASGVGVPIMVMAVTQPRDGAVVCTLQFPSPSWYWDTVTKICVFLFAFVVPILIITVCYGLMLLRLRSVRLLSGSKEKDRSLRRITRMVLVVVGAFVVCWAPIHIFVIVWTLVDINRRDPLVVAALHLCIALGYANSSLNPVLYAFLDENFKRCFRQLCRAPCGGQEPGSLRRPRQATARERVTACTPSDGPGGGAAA

As to `O=C1[C@@H](Cc2ccccc2)C[C@@]2(O)[C@H]3Cc4ccc(O)c5c4[C@@]2(CCN3CC2CC2)[C@H]1O5`, in [1], the inhibition constant (Ki) (commonly a dissociation constant, usually derived from enzyme kinetics or from competition with a known ligand) amounted to 25 nM. In addition, the Ke in assay [2] amounted to 1.5 nM; in assay [3] it was 21 nM.

In assay [1], `O=C1/C(=C/c2ccccc2)C[C@@]2(O)[C@H]3Cc4ccc(O)c5c4[C@@]2(CCN3CC2CC2)[C@H]1O5` [BNTX] registered a Ki of 5.9 nM. Moreover, the Ke in assay [2] worked out at 2.9 nM; in assay [4] it was 100 nM; in [3], 8.3 nM.

Compound `O=C1/C(=C\c2ccccc2)C[C@@]2(O)[C@H]3Cc4ccc(O)c5c4[C@@]2(CCN3CC2CC2)[C@H]1O5` returned an inhibition constant (Ki) in assay [1] of 66 nM. For the same compound, the Ke in assay [2] was 24 nM; in assay [4], 53 nM.

As for `Oc1ccc2c3c1O[C@H]1C4(CC[C@@]5(O)[C@@H](C2)N(CC2CC2)CC[C@]315)Oc1ccccc1O4`, the Ki in assay [1] was found to be 25 nM. This compound also had a Ke in assay [3] of 40 nM.

With `Oc1ccc2c3c1O[C@H]1c4[nH]c5ccccc5c4C[C@@]4(O)[C@@H](C2)N(CC2CC2)CC[C@]314` [NALTRINDOLE], the inhibitory constant (Ki) in assay [5] worked out at 0.0072 nM.

With `Oc1ccc2c3c1O[C@H]1[C@@H](Nc4ccccc4)CC[C@@]4(O)[C@@H](C2)N(CC2CC2)CC[C@]314`, the inhibition constant Ki in assay [1] was determined as 2.2 nM. Besides, the Ke in assay [2] came out at 8.8 nM; in assay [4] it was 100 nM; in assay [3] it was 3.2 nM.

For `O=C1[C@@H]2Oc3c(O)ccc4c3[C@@]23CCN(CC2CC2)[C@H](C4)[C@]3(O)CC12Cc1ccccc1C2`, the inhibition constant Ki in assay [6] stood at 0.047 nM; in [1] it was 12.5 nM. For the same compound, the ED50 in the assay on Mus musculus [7] stood at 46.3 µmol/kg; in the assay with Mus musculus [8] it was 2.8 µmol/kg; in the assay listed under Mus musculus [9] it was 8.6 uM mouse-1; in the assay filed under Mus musculus [10] it was 6.9 uM mouse-1; in the assay filed under Mus musculus [11] it was 6.4 uM mouse-1; in the assay filed under Mus musculus [12], 0.7 uM mouse-1. In addition, the ED50 in the assay on Mus musculus [13] worked out at 21.1 µmol/kg; in the assay on Mus musculus [14], 12.2 µmol/kg. For the same compound, the Ke in assay [2] was 0.78 nM; in assay [3], 4.2 nM; in assay [15], 105 nM.

`Oc1ccc2c3c1O[C@H]1[C@H](Nc4ccccc4)CC[C@@]4(O)[C@@H](C2)N(CC2CC2)CC[C@]314`: the inhibitory constant (Ki) in assay [1] came out at 2.2 nM. Moreover, the Ke in assay [2] came out at 100 nM; in assay [4] it was 6 nM; in [3], 1.3 nM.
